Calls of active or inactive are those of the source. No cut-off for these calls is given here.
Assays:
MDA-MB-231 = assay: Cytotoxicity against human MDA-MB-231 cells assessed as reduction in cell viability up to 20 uM after 24 hrs by MTT assay; type: functional, cell-based
Summary of the method: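 Cells were grown as adherent monolayers at 37 °C in 5% CO2: SKOV3 in advanced DMEM, DU145 and MB231 in RPMI-1640 with glutamine and 10% FBS. They were seeded at 2000–7500 cells/well, treated on day 1 for 24 h with drug in DMSO (final DMSO <0.1%), then given MTT at 0.83 mg mL−1 final overnight. After SDS/HCl lysis, A570 was read as percent of drug-free control; five replicate wells.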

[1] = Drug uptake in mock transfected HEK293 cells by HPLC-UV assay; type: ADME, cell-based; details: human
[2] = target: T1, Solute carrier family 22 member 1 (Homo sapiens, UniProt O15245); assay: Substrate activity at human OCT1 expressed in HEK293 cells assessed as compound uptake by HPLC-UV method; type: ADME, cell-based
T1 sequence (O15245 whole entry): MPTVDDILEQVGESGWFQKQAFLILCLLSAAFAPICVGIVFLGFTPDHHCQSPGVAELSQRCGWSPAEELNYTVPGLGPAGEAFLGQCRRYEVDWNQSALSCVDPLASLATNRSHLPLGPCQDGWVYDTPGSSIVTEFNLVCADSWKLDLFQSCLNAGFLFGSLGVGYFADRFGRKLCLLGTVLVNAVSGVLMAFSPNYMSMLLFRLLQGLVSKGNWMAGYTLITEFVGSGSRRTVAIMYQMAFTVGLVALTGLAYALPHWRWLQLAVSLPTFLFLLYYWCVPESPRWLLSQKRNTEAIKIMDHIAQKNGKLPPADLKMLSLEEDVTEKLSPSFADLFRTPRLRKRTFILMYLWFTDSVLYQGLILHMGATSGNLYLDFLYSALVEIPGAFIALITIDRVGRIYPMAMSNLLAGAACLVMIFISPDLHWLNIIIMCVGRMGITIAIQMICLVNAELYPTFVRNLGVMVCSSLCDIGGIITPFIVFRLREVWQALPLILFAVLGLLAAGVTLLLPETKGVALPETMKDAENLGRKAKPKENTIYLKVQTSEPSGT

[3] = Ratio of CA4 aqueous solubility to test compound aqueous solubility; type: physicochemical; details: buffer
HT-29 = assay: […] for human HT-29 cells assessed as reduction in cell viability after 72 hrs by MTT assay; type: functional
Summary of the method: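 HT29 cells were cultured in RPMI-1640 with glutamine and 10% FBS, seeded at 2000–7500 cells/well, and exposed for 72 h to drug in DMSO (final DMSO <0.1%). MTT was added at 0.83 mg mL−1 final and incubated overnight, then cells were lysed in SDS/HCl and read at 570 nm. Survival was expressed as percent of drug-free control; five replicate wells.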

[4] = target: T2, Solute carrier organic anion transporter family member 2B1 (Homo sapiens, UniProt O94956); assay: Substrate activity at human OATP2B1 expressed in HEK293 cells assessed as compound uptake by HPLC-UV method relative to control; type: ADME, cell-based
T2 sequence (O94956 whole entry): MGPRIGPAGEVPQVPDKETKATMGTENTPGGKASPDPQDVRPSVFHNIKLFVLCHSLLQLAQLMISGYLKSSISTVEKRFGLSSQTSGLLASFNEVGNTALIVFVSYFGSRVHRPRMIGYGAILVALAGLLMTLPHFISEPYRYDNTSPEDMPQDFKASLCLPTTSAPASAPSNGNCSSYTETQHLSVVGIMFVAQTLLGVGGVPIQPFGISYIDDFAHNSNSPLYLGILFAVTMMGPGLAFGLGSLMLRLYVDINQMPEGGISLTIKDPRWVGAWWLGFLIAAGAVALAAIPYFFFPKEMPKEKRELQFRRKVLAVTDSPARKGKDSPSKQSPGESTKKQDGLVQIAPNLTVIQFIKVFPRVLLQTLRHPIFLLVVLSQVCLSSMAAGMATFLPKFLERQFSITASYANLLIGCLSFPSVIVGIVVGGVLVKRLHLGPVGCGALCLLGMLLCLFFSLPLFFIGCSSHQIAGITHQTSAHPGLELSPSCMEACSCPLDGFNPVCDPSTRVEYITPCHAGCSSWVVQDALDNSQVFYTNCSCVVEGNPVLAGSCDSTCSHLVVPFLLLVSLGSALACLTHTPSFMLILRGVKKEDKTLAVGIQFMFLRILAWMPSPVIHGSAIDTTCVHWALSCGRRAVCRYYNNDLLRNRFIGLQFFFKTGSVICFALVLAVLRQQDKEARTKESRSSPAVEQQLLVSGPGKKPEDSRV

[5] = Drug uptake in mock transfected HEK293 cells in presence of OATP2B1 inhibitor rifampicin by HPLC-UV method; type: ADME, cell-based; details: human
[6] = target: T2, Solute carrier organic anion transporter family member 2B1; assay: Substrate activity at human OATP2B1 expressed in HEK293 cells assessed as compound uptake in presence of OATP2B1 inhibitor rifampicin by HPLC-UV method; type: ADME, cell-based
Mus musculus = assay: Ratio of compound MTD to CA4 MTD in ip dosed DBA/2 mouse assessed as reduction in 15% body weight administered as daily dose for 3 days; type: ADME, organism-based; details: in vivo, 72 h

Compound | Activity (MDA-MB-231) | Drug uptake [1] | Drug uptake [2] | Ratio [3] | Ratio IC50 (HT-29) | Drug uptake [4] | Drug uptake [5] | Drug uptake [6] | Ratio (Mus musculus)
COc1ccc(/C=C\c2cc(OC)c(OC)c(OC)c2)cc1O [COMBRETASTATIN A4] | Active | Active | Active | – | – | – | – | – | –
COc1ccc(/C=C\c2cc(OC)c(OC)c(OC)c2)cc1O[C@@H]1O[C@H](CO)[C@@H](O)[C@H](O)[C@H]1O | Active | – | Not Active | 610 | 9.59 | 60% | Active | Active | 16
